≈ marks a conversion by molar mass, not a printed value. Calls of active or inactive are those of the source. The rule behind the calls is not given here.
Legend:
Staphylococcus aureus = assay: Antibacterial activity against Staphylococcus aureus after 2 days by agar plate dilution method; type: functional; settings: 48 h
Method in brief: (§1)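 Agar plate dilution: each sample concentration is incorporated into soybean casein digest (SCD) agar. Gram-positive bacteria are applied to the agar surface and incubated 2 days at 30 °C. Activity is judged by whether colonies form.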

Bacillus subtilis = assay: Antibacterial activity against Bacillus subtilis after 2 days by agar plate dilution method; type: functional; settings: 48 h; method in brief: as §1
Botrytis cinerea = assay: Antifungal activity against Botrytis cinerea after 2 days by agar plate dilution method; type: functional, organism-based
Method in brief: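 Agar plate dilution: each sample concentration is incorporated into potato dextrose (PD) agar. Fungus is applied to the agar surface and incubated 2 days at 30 °C. Activity is judged by whether spores form.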

Row | SMILES | MIC (Staphylococcus aureus) | MIC (Bacillus subtilis) | Activity (Botrytis cinerea)
1 | C=C(C)[C@@H]1C[C@@H](OC(=O)C(C)C)[C@@]2(C1)C(C)=CC(=O)[C@H](O)[C@H]2C | 250 µg/mL (≈ 780 µM) | 250 µg/mL (≈ 780 µM) | –
2 | C=C(C)[C@@H]1C[C@@H](OC(=O)/C(C)=C/C)[C@@]2(C1)C(C)=CC(=O)[C@H](O)[C@H]2C | 100 µg/mL (≈ 301 µM) | 250 µg/mL (≈ 752 µM) | Active
3 | C=C(C)[C@@H]1CC[C@@]2(C1)C(C)=CC(=O)C[C@H]2C [SOLAVETIVONE] | 100 µg/mL (≈ 458 µM) | 100 µg/mL (≈ 458 µM) | –
4 | C=C(C)[C@@H]1C[C@@H](O)[C@@]2(C1)C(C)=CC(=O)[C@H](O)[C@H]2C | 500 µg/mL (≈ 2000 µM) | 500 µg/mL (≈ 2000 µM) | –
5 | C=C(C)[C@@H]1C[C@@H](OC(=O)C=C(C)C)[C@@]2(C1)C(C)=CC(=O)[C@H](O)[C@H]2C | 100 µg/mL (≈ 301 µM) | 250 µg/mL (≈ 752 µM) | –

Source: ChEMBL document CHEMBL1151326, “Phytoalexins from hairy roots of Hyoscyamus albus treated with methyl jasmonate” (1998)
